Measurements from the EternaBench riboswitch data.

Test system: MS2 coat protein
Assay: apparent Kd, MS2 coat protein; higher = weaker binding; RNA-MaP array; FMN 200 µM where present
Procedure, shortened: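 The apparent Kd comes from binding curves fitted cluster by cluster, filtered, and summarised as a median. Those curves followed SNAP-549-labelled MS2 coat protein from 0.7 or 1.5 nM, doubling to 3 µM, on Illumina sequencing-chip clusters where stalled E. coli RNA polymerase had transcribed the designs, without and then with constant ligand. The buffer was 100 mM Tris-HCl pH 7.5, 80 mM KCl, 4 mM MgCl2, BSA, DTT, yeast tRNA and Tween-20, and green signal was normalised to red-channel RNA signal and control-cluster median Fmax.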

[1] = designed as: OFF switch for flavin mononucleotide, no ligand
[2] = ligand present: flavin mononucleotide, designed as: OFF switch for flavin mononucleotide
[3] = designed as: ON switch for flavin mononucleotide, no ligand
[4] = ligand present: flavin mononucleotide, designed as: ON switch for flavin mononucleotide

Sequence	apparent Kd [1]	apparent Kd [2]	apparent Kd [3]	apparent Kd [4]
AUAUUUGUUUAGAAGGACAUGAGGAUCACCCAUGUCGCUGGGCGCGGGAAACCGUGGGCGGCCAUGUAGGAUAUAGGGAGAUAU	36.6 nM	24 nM	–	–
AUCAAGUGAGGAUAUGAUAAUACAACAAACAAACAUCUACAUCAGAAGGCACAUGAGGAUCACCCAUGUUAAUC	22.7 nM	27.1 nM	–	–
AUCAGAUCUCGACUGUCCAACAUGAGGAUCACCCAUGUCAGAAGAAGGGACUAUUAACUAAUCUGUCAGGAUAUUUUGACGCGG	10.6 nM	49.7 nM	–	–
AUCAGCUCGUCAGGAUAUACGUCACUGCGUCAGCAGUGCGGUAAGAUCACAUGAGGAUCACCCAUGUAGAAGGGACGAGCUGAU	6.4 nM	20.1 nM	–	–
AUCAGCUCGUCAGGAUAUACGUCACUGCGUCAGCAGUGUGGAAAGAUCACAUGAGGAUCACCCAUGUAGAAGGGACGAGCUGAU	36.2 nM	279 nM	–	–
AUCAGCUCGUCAGGAUAUACGUCACUGCGUCAGCAGUGUGGUAAGAUAACAUGAGGAUCACCCAUGUAGAAGGGACGAGCUGAU	7.29 nM	13.1 nM	–	–
AUCAGCUCGUCAGGAUAUACGUCACUGCGUCAGCAGUGUGGUAAGAUCACAUGAGGAUCACCCAUGUAGAAGGAACGAGCUGAU	8.41 nM	14.7 nM	–	–
AUCAGCUCGUCAGGAUAUACGUCACUGCGUCAGCAGUGUGGUAAGAUCACAUGAGGAUCACCCAUGUAGAAGGGACGACCUGAU	13.8 nM	278 nM	–	–
AUCAGCUCGUCAGGAUAUACGUCACUGCGUCAGCAGUGUGUUAAGAUCACAUGAGGAUCACCCAUGUAGAAGGGACGAGCUGAU	6.7 nM	27.9 nM	–	–
AUCAGCUCGUCAGGAUAUACGUCACUGCGUCAGCCGUGUGGUAAGAUCACAUGAGGAUCACCCAUGUAGAAGGGACGAGCUGAU	16.6 nM	247 nM	–	–
AUCAGCUCUUCAGGAUAUACGUCACUGCGUCAGCAGUGUGGUAAGAUCACAUGAGGAUCACCCAUGUAGAAGGGACGAGCUGAU	12.2 nM	173 nM	–	–
AUCAGCUUGUCAGGAUAUGCGUGUCAACGAAAGUUGACAAUCUUAAUAACAUGAGGAUCACCCAUGUAGAAGGGACGAGCUGAU	17.1 nM	17.9 nM	–	–
AUCAGUACGUGAGGAUAUGCGUUACUGCGAAAGCAGUACGGUAAGAUCACAUGAGGAUCACCCAUGUAGAAGGCACGAACUGAU	18.9 nM	37.5 nM	–	–
AUCAUGAGAGGAUAUACAUGAGGAUCACCCAUGUGGUCAUCUCCACGGGCUCAAUUACGUAGAAGGCUCAUUUG	18 nM	66.2 nM	–	–
AUCCACCGCACGGACACGUCGAGUCAGGAUAUACAUGAGGAUCACCCAUGUGAAGGCCGGCUCAUGUAGAAGGGACAGGCGUUG	10.4 nM	22.5 nM	–	–
AUCCAGCGAGGAUAUACAUAGAUUUUUUCGUUUUGUCUCGAACAUGAGGAUCACCCAUGUAGAAGGUGCUUCAC	82.5 nM	81 nM	–	–
AUCCAUUGAGAGAAGGGAGUACAUGAGGAUCACCCAUGUGGUCGUUCAUACUCAGGAUAUCUAACUGGGUUAGUGGCGCACGCC	166 nM	367 nM	–	–
AUCCGGAGUCAGGAUAUGUGGCUAAAGAUGCGCAUAGAAGGGAUUACAUGAGGAUCACCCAUGUGGCUUACAUG	132 nM	109 nM	–	–
AUCCGGCGUGUAGGAUAUGGAUCCGAUUAGGAUCCAGAAGGACAUGAGGAUCACCCAUGUACAUGUAAACAGUCAUCACCGGAG	10.2 nM	56.4 nM	–	–
AUCGAACAUGAGGAUCACCCAUGUCAGUCGAACCAAGGAUAUGGGCAGGGUUCUCUUGCACCAGAAGGUGGCUAAA	–	–	56.9 nM	95.7 nM
AUCGGGAUUACAUGAGGAUCACCCAUGUCAGAACGGGUAGUUAGAAGGUGCCAUUAGGGAGAGGGUAAGGAUAUAAUUUUUGGC	–	–	14.6 nM	12.8 nM
AUCGUAACAGGAGGAUAUUACACUCGGUUGGUCCGCUGCGGGUUGAAACAUGAGGAUCACCCAUGUAAGAAGGCCUGUGUGACU	317 nM	103 nM	–	–
AUCGUGCUAGGAUAUACAGACGGGUGUAGACGUGCAGGCAAACAUGAGGAUCACCCAUGUAGAAGGAGUAGUUA	159 nM	88.8 nM	–	–
AUCGUGUGAGGAUAUCGAUGUUGGACGUCUAGGUCUGAGCGCGAGAAGGCACAUGAGGAUCACCCAUGUAAUGG	272 nM	350 nM	–	–
AUGAGUAAAGCAGGAUAUCUAUUGACUCUGUAACAUGAGGAUCACCCAUGUAGAGAAGGGCUAAUUCUUACUCUUCGGAGUUGA	10.2 nM	11.7 nM	–	–
AUGCCUUAUGUAGGAUAUGCAUAGCAUUGCUAUGCAGAAGGACAUGAGGAUCACCCAUGUAUGUAUUCCAUACAUAUCUGGCAU	29.5 nM	343 nM	–	–
AUGCGUGGCUAGGAUAUCGAGGAAUCUAGCCAGCGAGAAGGAGCCACAUGAGGAUCACCCAUGUGGUGAACCUC	22.8 nM	17.6 nM	–	–
AUGCUAGUGUGAGGAUAUACAUGAGGAUCACCCAUGUGUCCGAAGUACCGGACAUGAGGUACGUCGUAGAAGGUACAUUAGCAU	21 nM	102 nM	–	–

Sequence	apparent Kd [1]	apparent Kd [2]	apparent Kd [3]	apparent Kd [4]
AUGCUAGUGUGAGGAUAUUAGACAUGAGGAUCACCCAUGUGUAAGAUCAUGACGAUCACGCAUGAUAAGAAGGUACAUUAGCAU	54.6 nM	99.7 nM	–	–
AUGCUAUACGAAGGAUAUGGUUACAUGAGGAUCACCCAUGUAAUUCUUGUGAUCUUGUUUAAGUUCCAGAAGGUCGUAUAGCUA	29.1 nM	88.2 nM	–	–
AUGCUAUACGAAGGAUAUGGUUACAUGAGGAUCACCCAUGUUAUGAUUGGUUACUUGUUUAGUUUCCAGAAGGUCGUAUAUUUA	51 nM	235 nM	–	–
AUGCUUCACACAGGAUAUACAUGAGGAUCACCCAUGUGUCCACCGUAGCUGACACGAGCUACGCUGUAGAAGGGUGUGAAGCAU	19.3 nM	52.8 nM	–	–
AUGCUUCACACAGGAUAUACAUGAGGAUCACCCAUGUGUCCUCCGUAGCUGACACGAGCUACGCGGUAGAAGGGUGUGAAGCAU	91 nM	698 nM	–	–
AUGGGUUAAGGAGGAUAUAGAGGGAGAAGUAAACAUGAGGAUCACCCAUGUAUUUAAUUAGUUUACUAGAAGGCUUGUGAUUGU	–	–	33.6 nM	41.5 nM
AUGUAGUACGUAGGAUAUCAAUGAGGAUCACCCUGAGAAGGACGUGAGGACAUGAGGAUCACCCAUGUGGAUCACCCAUGUCAU	173 nM	142 nM	–	–
AUUAAACAUGAGGAUCACCCAUGUAAUAUUAUGGGAGGAUAUGCGAAUUUAAUUAAUUAAGCAGAAGGCCUAAUUA	–	–	108 nM	19 nM
AUUAAACAUGAGGAUCACCCAUGUCAACAAAGUCGAGGAUAUGGGCAAAUAAAAUAAGAACCAGAAGGCGACUAAU	–	–	22.8 nM	16 nM
AUUAAUUAAUUAAUACAUGAGGAUCACCCAUGUAAUAAGAUCAAGGAUAUCAGCUCGUUUAGAGCUGAGAAGGUGAUCACAUGU	–	–	617 nM	214 nM
AUUACAUGAGGAUCACCCAUGUACAGAACGUUUCAAUACAGUGAGGAUAUACGAAAUGUAGGAACGUAGAAGGCACUGGGUACA	–	–	181 nM	65.8 nM
AUUACCACGGUAAGGAUAUUGUACGCAGCAUGCGUUAAGAAGGUACAUGAGGAUCACCCAUGUCUUCCGGUAGC	20.5 nM	21.2 nM	–	–
AUUAGACAUGAGGAUCACCCAUGUAGGCAGUCAUGAGGAUAUGGACAAGGUGCUCAAGGUCCAGAAGGCAUACGCC	–	–	29.3 nM	18.5 nM
AUUAUACAUGAGGAUCACCCAUGUAAUUAAUUAAUUAAGAUCAAGGAUAUCAGCUCGAAUAGAGCUGAGAAGGUGAUCACAUGU	–	–	330 nM	287 nM
AUUAUAUAGAGAGGAUAUAGAAUAUUAUUUUAACAUGAGGAUCACCCAUGUAACCUUAUGUGUAGCUAGAAGGCUCAUUUAUUA	42.2 nM	74.2 nM	–	–
AUUAUUGACGAAGGAUAUGGAUACAUGAGGAUCACCCAUGUAUAAUUUGUGUUCUUAUAUUUGAUCCAGAAGGUCGUUGUUUAU	35.8 nM	54.6 nM	–	–
AUUAUUGACGAAGGAUAUGGAUACAUGAGGAUCACCCAUGUAUAUUUUGUGAUCAUAUUUAUGAUCCAGAAGGUCGUUGUUUAU	37.3 nM	113 nM	–	–
AUUGUUAAGGUAGGAUAUAGUAAAAUGAUUUAAUUAGAAGGAUCUCACAUGAGGAUCACCCAUGUAAGAGGAUCACCCAUGUAU	12.9 nM	9.73 nM	–	–
AUUGUUUAUGUAGGAUAUGCGAGGCGAGCCUAAGCAGAAGGACAUGAGGAUCACCCAUGUAUUGCGGUCUGCGUUCAGAUCGCU	30.5 nM	127 nM	–	–
AUUUAGUGCGAGAAGGCGUGGUCACAUGAGGAUCACCCAUGUCAGUACACGAGGAUAUCGAUUCACUGUGUUAAUACAAGUGAC	–	–	77.9 nM	6.68 nM
AUUUAUGGCCAGAAGGACAUGAGGAUCACCCAUGUAGGAUAUGGACGAUUUUGCUCGGCGGUUUGUUUAGGAAGCACCGGUGAU	–	–	21.5 nM	7.6 nM
AUUUAUGUCAAAGGAUAUAUAAAUAAAUUUAUAACAUGAGGAUCACCCAUGUACUUUAGUAUGAGGUAGAAGGUUGAUAAGAGU	–	–	47.6 nM	35.6 nM
AUUUCGUCAGGAUAUCCUAGUAAUUGUUUCAUAUUUUCAUAGGAGAAGGGACAUGAGGAUCACCCAUGUUUGUC	25.5 nM	24.5 nM	–	–
AUUUCGUUAGCAGGAUAUGGACAGGCCUGUCCGUAUUGAGACAGUAACAUGAGGAUCACCCAUGUCCAGAAGGGCUCGAAGUAU	30.2 nM	43.9 nM	–	–
AUUUCGUUAGCAGGAUAUGGACAGGCCUGUCCGUAUUGAGUCAGUAACAUGAGGAUCACCCAUGUCCAGAAGGGCUCGAAGGGA	11.2 nM	12.3 nM	–	–
AUUUUAAUGUCAGGAUAUAUUAGUUUAUAUAUAGUAGAAGGGAUAAUUAUACUCAUGUACAUGAGGAUCACCCAUGUUAAAUAA	–	–	216 nM	79.1 nM
AUUUUAUAAUAGAAGGUAGACUUCAUGAGGAUCACCCAUGUGUUGGUACUAAGGAUAUGUAAUAACAUGAGGAUCACCCAUGUU	–	–	16.1 nM	15.2 nM
